The array DNA melting data of Ke et al. (doi:10.1101/2024.01.08.574731)

Legend:
[1] = folding enthalpy; higher = less favourable; fluorescence melt of hairpins on a sequencing array, two-state fit; details: sodium 0.088 M
How it was run: (§1)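 Folding enthalpy and melting temperature were estimated with bootstrapped two-state fits and combined across four replicates by inverse-variance weighting, with fitted temperatures raised by 9.35 °C to match UV melts. The data were Cy3 fluorescence of library hairpins, with annealed Cy3 and quencher oligos, on a sequenced MiSeq flow cell in 50 mM Na-HEPES pH 8.0, 25 mM NaCl, imaged in 2.5 °C steps up to 60 °C and normalised to pre-quench Cy3 and control constructs.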

[2] = melting temperature; fluorescence melt of hairpins on a sequencing array, two-state fit, raised by 9.35 °C to match UV melts; details: sodium 0.088 M
How it was run: as §1

Sequence | folding enthalpy [1] [kcal/mol] | Tm [2] [°C]
GTTAGAGCGAAAGCTAAC (((..(((....)))))) | -14.6 | 33.1
GTTAGCGAAAGCTAAAAC ((((((....)))..))) | -13.2 | 33.4
GTTAGCGAAAGCTAAC ((((((....)))))) | -28.2 | 66.4
GTTAGCGGAAACGTTAAC ((((.((....)).)))) | -28.8 | 44.2
GTTAGTGGAAACACTAAC (((((((....))))))) | -46.1 | 54.7
GTTAGTGGAAACATTAAC ((((.((....)).)))) | -19.2 | 32.5
GTTATAGCGAAAGCTAAC (((..(((....)))))) | -14.3 | 29.9
GTTATCGCGAAAGCGAAC (((..(((....)))))) | -7.39 | 29.8
GTTATCTCGAAAGAGAAC (((..(((....)))))) | -11.8 | 29.8
GTTATGCCGAAAGGCAAC (((..(((....)))))) | -7.54 | 33
GTTATGCGAAAGCAAAAC (((.(((....))).))) | -21 | 41.2
GTTATGCGAAAGCACAAC (((.(((....))).))) | -20.3 | 40.4
GTTATGGGAAACCATAAC (((((((....))))))) | -43.7 | 54
GTTATGGGAAACTATAAC (((((.(....).))))) | -23.8 | 34.6
GTTCAACGAAAGTTTAAC (((.(((....))).))) | -22.9 | 35.2
GTTCACGAAAGTGAAC ((((((....)))))) | -34.7 | 68.4
GTTCACGAAAGTGCAAC ((((((....))).))) | -16.8 | 37.8
GTTCACGAAAGTGGCAAC ((((((....)))..))) | -8.43 | 31.4
GTTCACGAAAGTGTAAC ((((((....))).))) | -18.8 | 38.7
GTTCACGAAAGTGTGAAC ((((((....)))..))) | -25.7 | 47.3
GTTCAGCCGAAAGGCAAC (((..(((....)))))) | -7.39 | 31.4
GTTCAGGAAACTGAAC ((((((....)))))) | -36.7 | 53.8
GTTCAGGGAAACCCGAAC ((((.((....)).)))) | -31.7 | 42.3

Sequence | folding enthalpy [1] [kcal/mol] | Tm [2] [°C]
GTTCCCCGAAAGGGAAC (((.(((....)))))) | -29.6 | 61.2
GTTCCCCGAAAGGGTAAC (((.(((....))).))) | -19.9 | 40.9
GTTCCCGAAAGGGCGAAC ((((((....)))..))) | -9.4 | 31.5
GTTCCCGAAAGGGGTAAC ((((((....)))..))) | -12.2 | 29.8
GTTCCCGAAAGGGTGAAC ((((((....)))..))) | -12.5 | 35.5
GTTCCCGGAAACAGGAAC (((((.(....).))))) | -32.5 | 39.5
GTTCCCGGAAACGGGGAC ((.((((....)))).)) | -26.8 | 58.5
GTTCCGCGAAAGCGTAAC (((.(((....))).))) | -20.2 | 44.1
GTTCGACCGAAAGGTAAC (((..(((....)))))) | -10.9 | 27.3
GTTCGAGGAAACCCGAAC (((((.(....).))))) | -29.9 | 47
GTTCGAGGAAACTCGAGC (.(((((....))))).) | -21.7 | 49.8
GTTCGCCGAAAGGCCAAC (((.(((....))).))) | -15.3 | 39.4
GTTCGCGAAAGCGCCAAC ((((((....)))..))) | -8.24 | 25.6
GTTCGCGAAAGCGTCAAC ((((((....)))..))) | -9.05 | 28.1
GTTCGCGGAAACGTGAGC (.((.((....)).)).) | -22.4 | 41.3
GTTCGCTCGAAAGAGAAC (((..(((....)))))) | -19.8 | 37.5
GTTCGGAAACGAAC (((((....))))) | -25.9 | 56
GTTCGGGCGAAAGCCAAC (((..(((....)))))) | -10.7 | 26.2
GTTCGGGGAAACTCGGAC ((.((.(....).)).)) | -25.6 | 39
GTTCGTCGAAAGACAAAC (((.(((....))).))) | -16.6 | 41.2
GTTCGTGGAAACACGAAC (((((((....))))))) | -39.4 | 65.8
GTTCGTGGAAACACGAGC (.(((((....))))).) | -21.5 | 52.7
GTTCTAGGAAACTGGAAC ((((.((....)).)))) | -28.7 | 42.2

Sequence | folding enthalpy [1] [kcal/mol] | Tm [2] [°C]
GTTCTCCGAAAGGAAAC (((.(((....)))))) | -16 | 35.8
GTTCTCGAAAGAGATAAC ((((((....)))..))) | -13.9 | 28.8
GTTCTCGAAAGAGTAAC ((((((....))).))) | -18.5 | 34.9
GTTCTGGGAAACCGGAAC ((((.((....)).)))) | -41.5 | 50.9
GTTCTTGGAAACAAGAGC (.(((((....))))).) | -19.6 | 41.5
GTTGAACGAAAGTTGAAC (((.(((....))).))) | -25.9 | 38.1
GTTGAAGGAAACTTCAGC (.(((((....))))).) | -23 | 41.4
GTTGAAGGAAACTTCGAC ((.((((....)))).)) | -32.5 | 44.9
GTTGACGAAAGTCCAAC ((((((....))).))) | -17.7 | 40.9
GTTGACGAAAGTCTAAAC ((((((....)))..))) | -12.8 | 30.4
GTTGACGCGAAAGCGAAC (((..(((....)))))) | -12.9 | 39
GTTGACGGAAACGTTAGC (.(.(((....))).).) | -7.85 | 29.9
GTTGAGCGAAAGCTAAC (((.(((....)))))) | -15.2 | 39.8
GTTGAGGGAAACTTCAGC (.(((.(....).))).) | -16.6 | 31.7
GTTGAGGGAAACTTCGAC ((.((.(....).)).)) | -20.3 | 31.5
GTTGATGGAAACACCAAC ((((.((....)).)))) | -30.2 | 37
GTTGCACGAAAGTGAAAC (((.(((....))).))) | -31.5 | 51.8
GTTGCAGGAAACTGCAAC (((((((....))))))) | -39.6 | 68
GTTGCAGGAAACTGTAAC (((.(((....))).))) | -29.8 | 45.8
GTTGCAGGAAACTGTGAC ((..(((....)))..)) | -29.9 | 37.9
GTTGCCCGAAAGGGAAAC (((.(((....))).))) | -32.2 | 56.4
GTTGCCGAAAGGCAAAAC ((((((....)))..))) | -9.67 | 42.5
GTTGCCGAAAGGCAAAC ((((((....))).))) | -11.6 | 58

Sequence | folding enthalpy [1] [kcal/mol] | Tm [2] [°C]
GTTGCCGAAAGGCGGAAC ((((((....)))..))) | -7.95 | 32.8
GTTGCCGAAAGGCGTAAC ((((((....)))..))) | -9.66 | 34.7
GTTGCCGAAAGGCTGAAC ((((((....)))..))) | -9.17 | 31.4
GTTGCCGAAAGGCTTAAC ((((((....)))..))) | -8.96 | 26.6
GTTGCCGGAAACAGCAAC (((((.(....).))))) | -27.4 | 46.9
GTTGCCGGAAACGGCGAC ((.((((....)))).)) | -20.1 | 64.1
GTTGCCGGAAACGGTAGC (.(.(((....))).).) | -17.2 | 39.7
GTTGCGGCGAAAGCCAAC (((..(((....)))))) | -14.7 | 37.8
GTTGCGGGAAACCGCGAC ((.((((....)))).)) | -31 | 60.7
GTTGCGGGAAACTGCAAC (((((.(....).))))) | -38.5 | 56.2
GTTGCGTCGAAAGACAAC (((..(((....)))))) | -13.8 | 30.3
GTTGCTACGAAAGTAAAC (((..(((....)))))) | -9.44 | 28.6
GTTGCTCGAAAGAGTAAC (((.(((....))).))) | -35.1 | 52.4
GTTGCTGGAAACGGTAAC (((.(.(....).).))) | -16.4 | 33.7
GTTGGACGAAAGTCAAC (((.(((....)))))) | -17.5 | 48.6
GTTGGAGCGAAAGCTAAC (((..(((....)))))) | -21.4 | 36.9
GTTGGAGGAAACCCCAAC (((((.(....).))))) | -35.2 | 44.5
GTTGGAGGAAACTCCAGC (.(((((....))))).) | -21.1 | 47.6
GTTGGAGGAAACTCTGAC ((..(((....)))..)) | -21 | 34
GTTGGCCCGAAAGGGAAC (((..(((....)))))) | -18.8 | 45.3
GTTGGCCGAAAGGCAAC (((.(((....)))))) | -16.8 | 53.9
GTTGGCGAAAGCCCGAAC ((((((....)))..))) | -9.07 | 24.2
